Assay results: ChEMBL document CHEMBL1821664, “Sulfonamides as a new scaffold for hypoxia inducible factor pathway inhibitors” (Bioorg Med Chem Lett, 2011)
The source made the active and inactive calls. The rule behind the calls is not given here.

Columns and labels:
[1] = molecular target: T1, Hypoxia inducible factors; HIF-1-alpha, HIF-2-alpha (Homo sapiens, UniProt Q16665+Q99814); experiment: Inhibition of hypoxia-induced HIF1 activation in human LN229 cells expressing HRE-AP reporter gene assessed as HRE remaining activity at 10 uM preincubated for 1 hr under normoxia condition followed by 24 hrs incubation under hypoxia condition by alkaline phosphatase reporter assay relative to control; format: cell-based
Method in brief: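 LN229-HRE-AP cells pre-treated 1 h with compound or vehicle (1% DMSO), then 24 h in 1% O2 hypoxia incubator; cells lysed and alkaline phosphatase activity measured. Hits were compounds reducing hypoxic AP induction >50%; single assay.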

[2] = molecular target: T1, Hypoxia inducible factors; HIF-1-alpha, HIF-2-alpha; experiment: Inhibition of hypoxia-induced HIF1 activation in human LN229 cells expressing HRE-AP reporter gene at 5 uM preincubated for 1 hr under normoxia condition followed by 24 hrs incubation under hypoxia condition by HRE-luciferase reporter assay relative to control; values are per cent of control
[3] = molecular target: T1, Hypoxia inducible factors; HIF-1-alpha, HIF-2-alpha; experiment: Inhibition of hypoxia-induced HIF1 activation in human LN229 cells expressing HRE-AP reporter gene at 10 uM preincubated for 1 hr under normoxia condition followed by 24 hrs incubation under hypoxia condition by HRE-luciferase reporter assay relative to control; values are per cent of control
[4] = molecular target: T1, Hypoxia inducible factors; HIF-1-alpha, HIF-2-alpha; experiment: Inhibition of hypoxia-induced HIF1 activation in human LN229 cells expressing HRE-AP reporter gene at 2.5 uM preincubated for 1 hr under normoxia condition followed by 24 hrs incubation under hypoxia condition by HRE-luciferase reporter assay relative to control; values are per cent of control
[5] = molecular target: T1, Hypoxia inducible factors; HIF-1-alpha, HIF-2-alpha; experiment: Inhibition of hypoxia-induced HIF1 activation in human LN229 cells expressing HRE-AP reporter gene preincubated for 1 hr under normoxia condition followed by 24 hrs incubation under hypoxia condition by HRE-luciferase reporter assay; format: cell-based
Method in brief: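 HRE-luciferase dose-response: cells pre-treated 1 h, then 24 h hypoxia; luciferase measured in cell extracts; each compound run 5–21 times on separate days, in triplicate. IC50 obtained from a four-parameter logistic fit using a nonlinear mixed-effects model.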

[6] = molecular target: T1, Hypoxia inducible factors; HIF-1-alpha, HIF-2-alpha; experiment: Inhibition of hypoxia-induced HIF1 activation in human LN229 cells expressing VEGF reporter gene assessed as VEGF expression at 10 uM preincubated for 1 hr under normoxia condition followed by 24 hrs incubation under hypoxia condition by luciferase reporter assay; format: cell-based
Method in brief: (§1)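 LN229 cells stably carrying a VEGF promoter-luciferase construct, pre-treated 1 h in normoxia with compound at 10 µM final, then 24 h in normoxia or hypoxia; luciferase measured in cell extracts; triplicate means ± SD.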

[7] = molecular target: T1, Hypoxia inducible factors; HIF-1-alpha, HIF-2-alpha; experiment: Inhibition of hypoxia-induced HIF1 activation in human LN229 cells expressing VEGF reporter gene assessed as VEGF expression at 10 uM after 24 hrs incubation under hypoxia condition by luciferase reporter assay; format: cell-based; method in brief: as §1

Row | Compound | Activity [1] [%] | residual activity [2] [%] | residual activity [3] [%] | residual activity [4] [%] | other results
1 | CCN(CC)C(=O)OCn1cc(C(O)c2ccc3c(c2)C=CC(C)(C)O3)nn1 (configuration not stated) | 97.7 |  |  |  | 
2 | CC(C)N(Cc1ccc2c(c1)C=CC(C)(C)O2)S(=O)(=O)c1ccc([N+](=O)[O-])cc1 | 43.2 |  |  |  | 
3 | COc1c(CN(Cc2ccccc2)S(=O)(=O)c2ccc([N+](=O)[O-])cc2)ccc2c1OC(C)(C)C=C2 | 62.2 |  |  |  | 
4 | COc1ccc(S(=O)(=O)N(Cc2ccccc2)Cc2ccc3c(c2OC)OC(C)(C)C=C3)cc1OC | 68.5 |  |  |  | 
5 | CC(C)N(Cc1ccc2c(c1)C=CC(C)(C)O2)C(=O)c1ccc(Br)cc1 | 63.9 |  |  |  | 
6 | COc1c(CN(Cc2ccccc2)S(=O)(=O)c2cc(Cl)ccc2Cl)ccc2c1OC(C)(C)C=C2 | 35 |  |  |  | 
7 | COc1ccc(Cl)cc1S(=O)(=O)N(Cc1ccc2c(c1)C=CC(C)(C)O2)c1ccccc1 |  | 56 | 28 | 61 | 
8 | Cc1ccc(S(=O)(=O)N(Cc2ccc3c(c2)C=CC(C)(C)O3)C(C)C)cc1 | 55 |  |  |  | 
9 | CC1(C)C=Cc2cc(CN(C3CCCCC3)S(=O)(=O)c3ccc([N+](=O)[O-])cc3)ccc2O1 |  | 53 | 33 | 68 | 
10 | COc1c(CN(Cc2ccccc2)C(C)=O)ccc2c1OC(C)(C)C=C2 | 93.1 |  |  |  | 
11 | CC1(C)C=Cc2cc(CN(Cc3ccccc3)S(=O)(=O)c3ccc(Oc4c(Cl)cccc4[N+](=O)[O-])cc3)ccc2O1 |  | 51 | 27 | 54 | 
12 | CC(O)c1ccc2c(c1)C=CC(C)(C)O2 (configuration not stated) | 94.9 |  |  |  | 
13 | COc1c(CN(Cc2ccccc2)S(=O)(=O)c2ccc(C)cc2)ccc2c1OC(C)(C)C=C2 | 40.4 |  |  |  | 
14 | CC1(C)C=Cc2cc(CN(c3ccccc3)S(=O)(=O)c3cc(Cl)ccc3Cl)ccc2O1 | 54.2 | 51 | 35 | 62 | 
15 | COc1c(C(C(C)C)n2cnc3ncccc32)ccc2c1C=CC(C)(C)O2 (configuration not stated) | 88.8 |  |  |  | 
16 | COc1cc(OC)cc(S(=O)(=O)N(Cc2ccc3c(c2)C=CC(C)(C)O3)CC(C)C)c1 |  |  |  |  | IC50 [5]: 1011 nM; inhibition [6]: Active; inhibition [7]: inactive
17 | CC1(C)C=Cc2cc(CN(C3CCCCC3)S(=O)(=O)c3cccc4ccccc34)ccc2O1 |  | 37 | 37 | 68 | 

Row | Compound | Activity [1] [%] | residual activity [2] [%] | residual activity [3] [%] | residual activity [4] [%] | other results
18 | COc1ccc(S(=O)(=O)N(Cc2ccc3c(c2)C=CC(C)(C)O3)C2CCCCC2)cc1OC |  | 17 | 4 | 44 | 
19 | COc1c(C(C)n2ccnc2)ccc2c1C=CC(C)(C)O2 (configuration not stated) | 104 |  |  |  | 
20 | CC(C)CN(Cc1ccc2c(c1)C=CC(C)(C)O2)S(=O)(=O)c1ccc(Oc2c(Cl)cccc2[N+](=O)[O-])cc1 |  | 23 | 24 | 34 | 
21 | CC1(C)C=Cc2cc(CN(C(=O)c3ccc(Br)cc3)c3ccccc3)ccc2O1 | 57.6 |  |  |  | 
22 | COc1c(/C=N/O)ccc2c1OC(C)(C)C=C2 | 89.4 |  |  |  | 
23 | CC1(C)C=Cc2cc(CN(c3ccccc3)S(=O)(=O)c3ccc(Oc4c(Cl)cccc4[N+](=O)[O-])cc3)ccc2O1 |  | 21 | 27 | 40 | 
24 | CCOC(OCC)c1ccc2c(c1OC)OC(C)(C)C=C2 | 105 |  |  |  | 
25 | CC(C)N(Cc1ccc2c(c1)C=CC(C)(C)O2)S(=O)(=O)c1cc(Cl)ccc1Cl | 41.9 |  |  |  | 
26 | COc1ccc(S(=O)(=O)N(Cc2ccccc2)Cc2ccc3c(c2)C=CC(C)(C)O3)cc1OC |  | 26 | 15 | 54 | 
27 | CC1(C)C=Cc2cc(C(O)c3cn(CCNc4ccc([N+](=O)[O-])c5nonc45)nn3)ccc2O1 (configuration not stated) | 116 |  |  |  | 
28 | COc1ccc(S(=O)(=O)N(Cc2ccccc2)Cc2ccc3c(c2)C=CC(C)(C)O3)c(OC)c1 |  | 54 | 20 | 60 | 
29 | CC1(C)C=Cc2cc(C(c3ccccc3)n3ccnc3)ccc2O1 (configuration not stated) | 88.9 |  |  |  | 
30 | COc1ccc(Cl)cc1S(=O)(=O)N(Cc1ccc2c(c1)C=CC(C)(C)O2)CC(C)C |  | 90 | 73 | 81 | 
31 | CC1(C)C=Cc2cc(CN(c3ccccc3)S(=O)(=O)c3ccc(Br)cc3OC(F)(F)F)ccc2O1 |  | 56 | 35 | 53 | 
32 | CC(c1ccc2c(c1)C=CC(C)(C)O2)n1cnc2ncccc21 (configuration not stated) | 76.9 |  |  |  | 
33 | CC(=O)N(Cc1ccc2c(c1)C=CC(C)(C)O2)C(C)C | 105 |  |  |  | 
34 | COc1ccc(S(=O)(=O)N(Cc2ccc3c(c2OC)OC(C)(C)C=C3)c2ccccc2)cc1OC | 48.6 |  |  |  | 

Continued, in another order:

Row | Activity [1] [%] | residual activity [2] [%] | residual activity [3] [%] | residual activity [4] [%] | Compound | other results
35 | 98.2 |  |  |  | C=Cc1ccc2c(c1)C=CC(C)(C)O2 | 
36 |  | 57 | 24 | 49 | CC(C)CN(Cc1ccc2c(c1)C=CC(C)(C)O2)S(=O)(=O)c1ccc(Br)cc1OC(F)(F)F | 
37 |  | 75 | 29 | 55 | CC1(C)C=Cc2cc(CN(c3ccccc3)S(=O)(=O)c3cccc4ccccc34)ccc2O1 | 
38 | 106 |  |  |  | CC1(C)C=Cc2cc(C(O)n3cc(-c4ccccc4)nn3)ccc2O1 (configuration not stated) | 
39 | 58.4 |  |  |  | COc1c(CN(c2ccccc2)S(=O)(=O)c2ccc(C)cc2)ccc2c1OC(C)(C)C=C2 | 
40 | 86.6 |  |  |  | CC(c1ccc2c(c1)C=CC(C)(C)O2)n1ccnc1 (configuration not stated) | 
41 | 108 |  |  |  | COc1c(CN(C(C)=O)c2ccccc2)ccc2c1OC(C)(C)C=C2 | 
42 |  | 35 | 27 | 47 | CC1(C)C=Cc2cc(CN(Cc3ccccc3)S(=O)(=O)c3ccc([N+](=O)[O-])cc3)ccc2O1 | 
43 | 61.8 |  |  |  | COc1c(CN(C(=O)c2cccs2)c2ccccc2)ccc2c1OC(C)(C)C=C2 | 
44 | 67.5 |  |  |  | COc1c(CN(Cc2ccccc2)C(=O)c2cccs2)ccc2c1OC(C)(C)C=C2 | 
45 |  | 66 | 50 | 78 | CC1(C)C=Cc2cc(CN(c3ccccc3)S(=O)(=O)c3ccc([N+](=O)[O-])cc3)ccc2O1 | 
46 | 72.4 |  |  |  | COc1c(CN(c2ccccc2)S(=O)(=O)c2ccc([N+](=O)[O-])cc2)ccc2c1OC(C)(C)C=C2 | 
47 |  | 78 | 50 | 66 | COc1ccc(Cl)cc1S(=O)(=O)N(Cc1ccccc1)Cc1ccc2c(c1)C=CC(C)(C)O2 | 
48 |  | 61 | 31 | 76 | COc1ccc(S(=O)(=O)N(Cc2ccc3c(c2)C=CC(C)(C)O3)c2ccccc2)c(OC)c1 | 
49 | 95.7 |  |  |  | COc1c(C(C)n2cnc3ncccc32)ccc2c1C=CC(C)(C)O2 (configuration not stated) | 
50 | 55.7 |  |  |  | COc1c(C(C)n2cnc3cc(Cl)ccc32)ccc2c1C=CC(C)(C)O2 (configuration not stated) | 
51 | 91.4 |  |  |  | CC1(C)C=Cc2cc(/C=N/O)ccc2O1 | 

Row | Activity [1] [%] | residual activity [2] [%] | residual activity [3] [%] | residual activity [4] [%] | Compound | other results
52 | 91.5 |  |  |  | CC(=O)N(Cc1ccc2c(c1)C=CC(C)(C)O2)c1ccccc1 | 
53 | 135 |  |  |  | COc1c(C(C(C)C)n2ccnc2)ccc2c1C=CC(C)(C)O2 (configuration not stated) | 
54 |  | 49 | 49 | 73 | CC1(C)C=Cc2cc(CN(C3CCCCC3)S(=O)(=O)c3ccc(Oc4c(Cl)cccc4[N+](=O)[O-])cc3)ccc2O1 | 
55 | 79.1 |  |  |  | CC1(C)C=Cc2cc(CN(C(=O)c3cccs3)c3ccccc3)ccc2O1 | 
56 |  | 75 | 61 | 79 | CC1(C)C=Cc2cc(CN(C3CCCCC3)S(=O)(=O)c3ccc(Br)cc3OC(F)(F)F)ccc2O1 | 
57 | 63.2 |  |  |  | COc1c(CN(C(=O)c2ccc(Br)cc2)c2ccccc2)ccc2c1OC(C)(C)C=C2 | 
58 | 88.8 |  |  |  | CC1(C)C=Cc2cc(C(O)c3cn(Cc4ccccc4)nn3)ccc2O1 (configuration not stated) | 
59 | 90.7 |  |  |  | CC1(C)C=Cc2cc(C(O)c3cn(C(C)(C)C)nn3)ccc2O1 (configuration not stated) | 
60 | 117 |  |  |  | CC1(C)C=Cc2cc(C(O)c3cn(CCOc4ccc5ccc(=O)oc5c4)nn3)ccc2O1 (configuration not stated) | 
61 |  | 60 | 24 | 54 | CC1(C)C=Cc2cc(CN(C3CCCCC3)S(=O)(=O)c3cc(Cl)ccc3Cl)ccc2O1 | 
62 | 101 |  |  |  | CC1(C)C=Cc2cc(C(O)c3cn(C45CC6CC(CC(C6)C4)C5)nn3)ccc2O1 (configuration not stated) | 
63 | 64.7 |  |  |  | COc1ccc(S(=O)(=O)N(Cc2ccc3c(c2)C=CC(C)(C)O3)C(C)C)cc1OC | 
64 | 87.9 |  |  |  | CC1(C)C=Cc2cc(C(c3ccccc3)n3cnc4cc(Cl)ccc43)ccc2O1 (configuration not stated) | 
65 | 51.5 |  |  |  | COc1c(CN(c2ccccc2)S(=O)(=O)c2cc(Cl)ccc2Cl)ccc2c1OC(C)(C)C=C2 | 
66 | 83.5 |  |  |  | CC1(C)C=Cc2cc(C(c3ccccc3)n3cnc4ncccc43)ccc2O1 (configuration not stated) | 
67 | 46.2 |  |  |  | CC(C)N(Cc1ccc2c(c1)C=CC(C)(C)O2)C(=O)c1cccs1 | 
